pKi: −log10 of the molar value. In brackets after ≈: the same amount, converted by molar mass. Some results are limits rather than exact numbers.

Experimental findings from ChEMBL document CHEMBL4725448, “Substituted Azabicyclo[2.2.1]heptanes as Selective Orexin-1 Antagonists: Discovery of JNJ-54717793” (ACS Med Chem Lett, 2020) are described below.

In one data set the target is T1, Orexin receptor type 2 (Homo sapiens, UniProt O43614).
T1 sequence (O43614 whole entry): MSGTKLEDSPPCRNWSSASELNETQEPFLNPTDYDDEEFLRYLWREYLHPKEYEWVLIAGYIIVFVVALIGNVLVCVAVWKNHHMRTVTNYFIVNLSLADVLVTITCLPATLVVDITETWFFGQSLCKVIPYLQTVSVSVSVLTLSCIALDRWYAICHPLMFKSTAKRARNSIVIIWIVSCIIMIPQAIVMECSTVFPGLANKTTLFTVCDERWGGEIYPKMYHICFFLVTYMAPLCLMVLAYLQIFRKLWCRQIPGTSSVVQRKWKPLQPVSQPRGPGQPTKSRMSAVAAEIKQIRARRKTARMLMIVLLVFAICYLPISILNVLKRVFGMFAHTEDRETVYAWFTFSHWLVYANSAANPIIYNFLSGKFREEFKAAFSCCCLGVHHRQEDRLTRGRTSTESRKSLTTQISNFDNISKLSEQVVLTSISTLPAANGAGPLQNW
Kind of data set: Binding affinity to human OX2R.

The target of data set [1] is T2, Orexin/Hypocretin receptor type 1 (Homo sapiens, UniProt O43613).
T2 sequence (O43613 whole entry): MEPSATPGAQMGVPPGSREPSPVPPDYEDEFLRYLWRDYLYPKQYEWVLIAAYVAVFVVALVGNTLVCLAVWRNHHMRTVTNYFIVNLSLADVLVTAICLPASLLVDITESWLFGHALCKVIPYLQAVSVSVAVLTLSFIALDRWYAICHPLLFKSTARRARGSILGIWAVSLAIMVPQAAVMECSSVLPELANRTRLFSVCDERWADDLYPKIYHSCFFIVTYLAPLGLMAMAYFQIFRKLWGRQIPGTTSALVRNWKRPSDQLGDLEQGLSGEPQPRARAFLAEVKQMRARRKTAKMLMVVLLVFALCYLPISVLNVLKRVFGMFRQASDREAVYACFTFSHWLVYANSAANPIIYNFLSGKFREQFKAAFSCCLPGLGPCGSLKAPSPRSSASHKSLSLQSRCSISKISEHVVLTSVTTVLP
Kind of data set: Binding affinity to human […].

The species named for another data set is Homo sapiens. Nature of the data set: Selectivity index, ratio of Ki for human OX2R to Ki for human OX1R.
A short description of data set [2]: Stability in rat liver microsomes assessed as extraction ratio. It counts as ADME, Microsome. The note with it: read-out: ERH. The gist of the method:
(§1)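 Metabolic stability in human or rat liver microsomes, expressed as extraction ratios.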
Background: Microsomes from liver hold many membrane-bound enzymes, among them those of drug oxidation.

Data set [3] is described as follows: Stability in human liver microsomes assessed as extraction ratio. Format: ADME, Microsome. The note with it: read-out: ERH. The gist of the method:
as §1

Data set [4] is described as follows: Ex vivo receptor occupancy at OX1R in Sprague-Dawley rat brain tenia tecta using [3H]SB-674042 labelling at 10 mg/kg, po measured after 6 hrs by autoradiography. It counts as functional. In short, it runs like this:
(§2)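 Rats received a single oral dose, and OX1R occupancy was measured by ex vivo binding autoradiography in brain tenia tecta sections at 0.5, 2 and 6 h after dosing. Occupancy is expressed as percent. Brain and plasma drug levels (ng/mL) were also sampled at the 0.5 h time point.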

A short description of data set [5]: Protein binding in rat plasma assessed as free fraction. Format: ADME, cell-free.
Data set [6] is described as follows: Protein binding in rat brain assessed as free fraction. Format: ADME, tissue-based.
Data set [7] can be described thus: Permeability across basolateral to apical side in MDCK cells. The note with it: dog. It counts as ADME, cell-based, Canis lupus familiaris.
Data set [8] is described as follows: Ex vivo receptor occupancy at OX1R in po dosed rat tenia tecta after 60 mins. It counts as functional, organism-based. The settings on record: 1 h.
Data set [9] in a line: Ex vivo receptor occupancy at OX1R in Sprague-Dawley rat brain tenia tecta using [3H]SB-674042 labelling at 10 mg/kg, po measured after 0.5 hrs by autoradiography. It counts as functional. The gist of the method:
as §2

The nature of data set [10]: Drug concentration in Sprague-Dawley rat brain at 10 mg/kg, po after 0.5 hrs by LC-MS/MS analysis. Format: ADME, organism-based. The note with it: read-out: Ct. In short, it runs like this: (§3)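 Brain and plasma levels (ng/mL) sampled 0.5 h after oral dosing at 10 or 30 mg/kg, alongside the ex vivo tenia tecta occupancy study.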
Data set [11] in a line: Permeability across apical to basolateral side in MDCK cells. Format: ADME, cell-based, Canis lupus familiaris. The settings on record: dog.
Data set [12] in a line: Protein binding in human plasma assessed as free fraction. Format: ADME, cell-free.
A further data set addresses T3, PXR (NR1I2) (Homo sapiens, UniProt O75469).
T3 sequence (O75469 whole entry): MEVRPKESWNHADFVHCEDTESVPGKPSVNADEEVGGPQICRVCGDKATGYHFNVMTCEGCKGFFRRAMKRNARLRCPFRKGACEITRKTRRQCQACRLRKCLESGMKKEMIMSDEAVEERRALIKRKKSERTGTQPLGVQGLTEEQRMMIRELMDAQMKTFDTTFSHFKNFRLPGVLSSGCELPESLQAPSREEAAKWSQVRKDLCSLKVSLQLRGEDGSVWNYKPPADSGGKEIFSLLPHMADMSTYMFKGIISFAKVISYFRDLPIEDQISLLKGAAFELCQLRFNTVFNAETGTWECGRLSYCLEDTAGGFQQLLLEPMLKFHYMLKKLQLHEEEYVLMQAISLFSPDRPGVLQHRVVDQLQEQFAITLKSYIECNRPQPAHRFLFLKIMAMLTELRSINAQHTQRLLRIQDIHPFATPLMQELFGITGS
Kind of data set: Induction of human PXR at 10 uM relative to control. The settings on record: read-out: Activity. It counts as ADME. The gist of the method:
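Human PXR activation as an indirect measure of CYP3A4 induction, at 10 μM, expressed as % of rifampicin control activation.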

The nature of data set [13]: Ex vivo receptor occupancy at OX1R in Sprague-Dawley rat brain tenia tecta using [3H]SB-674042 labelling at 10 mg/kg, po measured after 2 hrs by autoradiography. Format: functional. In short, it runs like this:
as §2

Data set [14] is described as follows: Drug concentration in Sprague-Dawley rat plasma at 10 mg/kg, po after 0.5 hrs by LC-MS/MS analysis. Format: ADME, organism-based. The gist of the method: as §3

A word on the pKi: it is the Ki on a negative log10 scale, so that one unit is a factor of ten. A low value points to a high Ki. In the case of `O=C(c1ccccc1-n1nccn1)N1C2CCC1C(Nc1ccc(Cl)cn1)C2` (racemic), the pKi is 5.67 on Orexin receptor type 2 and 7.02 in data set [1]. For the same compound, in the data set filed under Homo sapiens, the Ratio Ki was found to be 20. Moreover, the hepatic extraction ratio in data set [2] is over 0.92; in [3], 0.88.
By fraction unbound is commonly meant free concentration divided by total concentration. The term Papp B→A denotes how fast a substance crosses the layer from the basolateral side. In general, EC50 refers to the concentration at which the effect is half-maximal. A higher EC50 goes with a need for much substance. One may read the ED50 as the midpoint of the dose-response relation. A higher ED50 goes with a need for a large dose. Broadly, the Papp A→B is the apparent permeability from the apical to the basolateral side of a cell layer. A high value points to ready permeation. On to `O=C(c1cccc(F)c1-c1ncccn1)N1[C@@H]2CC[C@H]1[C@H](Nc1ncc(C(F)(F)F)cc1F)C2`, for which the Activity in data set [4] came out at 46%; in data set [9], 81%; in data set [13], 70%. In addition, the fraction unbound in [5] stood at 0.064; in [6] it was 0.027; in data set [12], 0.056. This compound also yielded a Papp B→A in [7] of 71.3 ×10⁻⁶ cm/s. This compound came in with an EC50 in data set [8] of 0.25 µg/mL (≈ 0.526 µM). In [8] (po, time 60 min), it took a dose of 4.8 mg/kg to reach the 50% effect level (ED50). Further, the results for the concentration at 0.5 h in [10] and in data set [14] were 539 ng/mL and 837 ng/mL, respectively. Moreover, the pKi is 5.96 on Orexin receptor type 2 and 7.82 in data set [1]. The compound further showed a Papp A→B in [11] of 7.7 ×10⁻⁶ cm/s. Also, the hepatic extraction ratio in [2] was determined as 0.8; in [3] it was 0.49. In addition, the activity at 10 µM on PXR (NR1I2) was found to be 39%.
Turning to `O=C(c1ccccc1-c1ncccn1)N1[C@@H]2CC[C@H]1[C@H](Nc1cnc(C(F)(F)F)cn1)C2`, the Activity worked out at 48% in data set [4], 77% in [9] and 83% in [13]. The unbound share (fraction unbound) in data set [5] came to 0.214; in data set [6], 0.067; in data set [12] it was 0.15. In [7], this compound yielded a Papp B→A of 68 ×10⁻⁶ cm/s. Also, the figures for the concentration at 0.5 h in [10] and in data set [14] were 296 ng/mL and 1480 ng/mL, respectively. Besides, the figures for the pKi (at Orexin receptor type 2; in data set [1]) were 6.28 and 7.72, respectively. The compound further gave a Papp A→B in data set [11] of 1.1 ×10⁻⁶ cm/s. Besides, the hepatic extraction ratio in data set [2] is 0.38; in data set [3] it was under 0.3. At PXR (NR1I2), the activity at 10 µM came to 18%.
